Yeast life ext – compounds extending yeast replicative lifespan, primary screen, S. cerevisiae, OD615 | AID 775, 2007 | inhibition of the nicotinamide effect, % at 10 µM | S. cerevisiae growth with nicotinamide; deaD strain in restrictive glucose medium | 130,000 compounds, 0.68% hits;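 active = inhibition above a set limit, placed 3 SD over the median of all compounds, cut at about 26% in these data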
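assay system = DeaD-strain S. cerevisiae | measured by = absorbance at 615 nm | probe or stimulus = nicotinamide 1.5 mM | buffer or medium = CSMM-D glucose medium, restrictive | times = 48 h at 30 °C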
BB579 growth dn – growth inhibitors of yeast BB579 in restrictive medium, primary screen, yeast lifespan-shortening project, S. cerevisiae; OD615, 48 h; 140,000 compounds, 0.51% hits; inhibition, % at 10 µM; AID 804, 2007;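 active = inhibition above a set limit, 3 SD over the mean compound inhibition, cut at about 44% in these data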
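System: Saccharomyces cerevisiae DeaD strain BB579, replicative lifespan model yeast | Buffer or medium: Restrictive glucose-based CSMM-D medium | Times: 4 h preincubation and 48 h exposure at 30 °C | Detection: OD615 turbidity measurement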
sdo1 growth – growth rescue of sdo1-depleted yeast, primary screen, S. cerevisiae, bone marrow failure model. S. cerevisiae sdo1-depleted JHY4D growth rescue, OD600 30 h; hits give high values; pdr5 snq2 efflux-pump mutant strain. z-score at 10 µM. 140,000 compounds, 0.21% hits. AID 817, 2007;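 active = z-score above 3 at both the 24 hr and the 30 hr optical density reads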
RAM network inh – inhibitors of the yeast RAM network, primary screen, dse1pr::URA3 reporter, 5-FOA selection; inhibition, % at 50 µM; AID 868, 2007; 190,000 compounds, 1.8% hits; S. cerevisiae dse1pr::URA3 reporter, 5-FOA growth OD615, 2 d; analog-sensitive cbk1-as2 kinase mutant strain;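 active = inhibition above a set limit, 3 SD over mean compound inhibition, cut at about 8.4% in these data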;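 note: inhibition rescues growth on 5-FOA so higher OD means more RAM inhibition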
Of the large screens only hits and unclear results are named; the others gave an inactive call. Only some compounds are listed: those with a hit (about 2.7% of all), similar ones and a draw of the others.

CCc1ccccc1NC(=O)CSc1n[nH]c(C)c1[N+](=O)[O-]	none
O=C(Cn1nc(Cl)nc1Cl)c1cc2ccccc2oc1=O	Yeast life ext 42
CSc1nc2sc3c(c2c(=O)n1C)CCCC3	none
Cc1cc2cc(C=C(C#N)C#N)c(Cl)nc2cc1C	Yeast life ext 32
Cc1cccc(C(=O)Nc2nc(C)c(C(=O)Nc3ccc4c(c3)CCC4)s2)c1	RAM network inh 8.6
Cn1ccnc1C1CCCCN1Cc1nc(-c2ccc(Cl)cc2)no1 (stereo not drawn)	none (no result: Yeast life ext, BB579 growth dn, sdo1 growth)
CC1=NNC(=O)C1CCC(=O)N/N=C(\C)c1ccccc1 (stereo not drawn)	none (no result: Yeast life ext, BB579 growth dn, sdo1 growth)
Cc1ccc(CC(=O)Nc2nc3ccccc3s2)cc1	none
CCO/C(C)=N/n1c2nc3ccccc3nc2c2c(=O)n(Cc3ccccc3Cl)c(C)nc21	RAM network inh 8.6
O=C(O)c1cccc(COc2ccccc2Cl)c1	none
Cn1c(CCCOc2ccc(Cl)cc2Cl)nnc1SCC(=O)Nc1cccc(F)c1	none
O=C1/C(=C/c2ccccc2)CCCc2ccccc21	none
CCO[C@H]1OC(C(=O)NCc2ccccc2)=C[C@@H](c2ccc(C(F)(F)F)cc2)[C@@H]1CCCO	none (no result: Yeast life ext, BB579 growth dn, sdo1 growth)
Cc1ccc2nc3c(nc2c1)-c1ccccc1C3=O	BB579 growth dn 59
COc1cccc(Nc2nc(C)cc(C)c2C#N)c1	none (no result: Yeast life ext)
COc1ccc(N2C(=O)CC2(C#N)c2ccc(OCc3ccccc3)cc2)cc1 (stereo not drawn)	RAM network inh 11
Cc1noc(C)c1COc1ccc(C(=O)OCC(=O)Nc2ccc3c(c2)OCO3)cc1	none
CCOc1ccccc1NC(=O)C1=C(C)NC(=S)NC1c1cccs1 (stereo not drawn)	RAM network inh 9.8
O=C(NC(Cc1c[nH]c2ccccc12)C(=O)O)c1ccccc1 (stereo not drawn)	none
CCOC(=O)c1sc(=S)n(-c2ccccc2Cl)c1SC	RAM network inh 8.8
O=C1C2C3C=CC(C3)C2C(=O)N1Cc1ccc(CN2C(=O)C3C4C=CC(C4)C3C2=O)cc1 (stereo not drawn)	none
CCOCc1nnc(NC(=O)c2ccco2)s1	none
O=C1c2ccccc2C(Nc2ccc3c(c2)OCCO3)N1Cc1ccc2c(c1)OCO2 (stereo not drawn)	none
CC(=O)N1CCN(C(=O)CSc2nc3c(cnn3-c3ccccc3)c(=O)[nH]2)CC1	none
COc1ccccc1CNC(=O)C(CCSC)NS(=O)(=O)c1ccc2c(c1)oc(=O)n2C (stereo not drawn)	Yeast life ext 87
Oc1ccc(O)c(Cc2nc3ccccc3[nH]2)c1	none (no result: Yeast life ext, BB579 growth dn, sdo1 growth)
Cc1ccc(/C=C/C(=O)c2ccccc(=O)c2O)c(C)c1	BB579 growth dn 99
Cc1ccc(C(c2nnnn2C(C)(C)C)N(Cc2ccco2)Cc2cccs2)cc1 (stereo not drawn)	none
Cc1ccc(OCCNC(=O)c2cc(C(=O)NCCOc3ccc(C)cc3)cc([N+](=O)[O-])c2)cc1	RAM network inh 8.9
O=C(OCc1cccc2ccccc12)C1CC(=O)N(c2ccccc2)C1 (stereo not drawn)	RAM network inh 11
CCCOC(=O)c1c(NC(=O)CSc2nc(-c3ccco3)cc(C(F)(F)F)n2)sc(C(=O)OC)c1C	RAM network inh 8.8
CC(C)CNC(=O)COC(=O)Cc1ccc(Cl)cc1	none (no result: Yeast life ext, BB579 growth dn, sdo1 growth)
CC1CCCCN1C(=O)Cn1cc(/C=C2/C(=O)Nc3ccccc32)c2ccccc21 (stereo not drawn)	RAM network inh 9.4
O=c1oc2ccccc2c(N2CCCC2)c1CN1CCCC1	BB579 growth dn 86
CC1=C/C(=N\OS(=O)(=O)c2ccccc2)C(C(C)C)=CC1=O	BB579 growth dn 100
COc1cc(Br)cc(-c2nc3c(c(=O)[nH]c(=O)n3Cc3ccccc3)n2C)c1O	Yeast life ext 63
CCOC(=O)c1cn(-c2ccc(F)c(F)c2F)c2c(F)c(F)c(F)cc2c1=O	none
Cc1ccc(Sc2ncccc2COC(=O)Nc2ccccc2)cc1	RAM network inh 9.2
CCc1ccc(/C=C/C(=O)C2C(=O)c3ccccc3C2=O)cc1	RAM network inh 9.1
Cc1ccc(S(=O)(=O)N(C)c2cc(S(=O)(=O)Nc3ccncc3)c(C)cc2C)cc1	none
Cc1nn(-c2ccccc2)c(N2CCCC2)c1/C=N/Nc1ccc(S(=O)(=O)Nc2ccccc2)cc1[N+](=O)[O-]	RAM network inh 9.0
Cc1ccc(Oc2ncccc2COC(=O)Nc2ccccc2C)cc1	none (no result: Yeast life ext, BB579 growth dn, sdo1 growth)
Cn1c(CCCOc2ccc(Cl)cc2Cl)nnc1SCC(=O)Nc1ccc(F)c(Cl)c1	RAM network inh 9.0
O=C(O)c1cnc(-c2ccccc2)nc1Sc1ccc(Cl)cc1	RAM network inh 8.6

Assay outcomes: PubChem, several laboratories
